From ChEMBL document CHEMBL5338796, “Discovery of a Selective and Orally Bioavailable FGFR2 Degrader for Treating Gastric Cancer” (J Med Chem, 2023)
One block for each molecule: values may come before it. The source made the active and inactive calls. No cut-off for these calls is given here.

What was measured:
[1] = target: T1, Protein cereblon/Fibroblast growth factor receptor 2 (Homo sapiens, UniProt P21802+Q96SW2); assay: PROTAC activity at CRBN/FGFR2 in human KATO III stomach cancer cell line assessed as FGFR2 degradation by measuring FGFR2 expression level at 500 nM measured for 6 hrs by Western blotting analysis relative to control; assay type: cell-based
In short: (§1)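 KATO III cells treated 6 h across 0.5–10,000 nM (DMSO stock, final DMSO below 0.5%); FGFR2 immunoblotted, quantified as FGFR2/β-actin ratio normalized to DMSO-treated cells, three independent biological experiments; DC50 and Dmax derived from the curve.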
Target sequence in this assay (P21802 22-821 limits assumed): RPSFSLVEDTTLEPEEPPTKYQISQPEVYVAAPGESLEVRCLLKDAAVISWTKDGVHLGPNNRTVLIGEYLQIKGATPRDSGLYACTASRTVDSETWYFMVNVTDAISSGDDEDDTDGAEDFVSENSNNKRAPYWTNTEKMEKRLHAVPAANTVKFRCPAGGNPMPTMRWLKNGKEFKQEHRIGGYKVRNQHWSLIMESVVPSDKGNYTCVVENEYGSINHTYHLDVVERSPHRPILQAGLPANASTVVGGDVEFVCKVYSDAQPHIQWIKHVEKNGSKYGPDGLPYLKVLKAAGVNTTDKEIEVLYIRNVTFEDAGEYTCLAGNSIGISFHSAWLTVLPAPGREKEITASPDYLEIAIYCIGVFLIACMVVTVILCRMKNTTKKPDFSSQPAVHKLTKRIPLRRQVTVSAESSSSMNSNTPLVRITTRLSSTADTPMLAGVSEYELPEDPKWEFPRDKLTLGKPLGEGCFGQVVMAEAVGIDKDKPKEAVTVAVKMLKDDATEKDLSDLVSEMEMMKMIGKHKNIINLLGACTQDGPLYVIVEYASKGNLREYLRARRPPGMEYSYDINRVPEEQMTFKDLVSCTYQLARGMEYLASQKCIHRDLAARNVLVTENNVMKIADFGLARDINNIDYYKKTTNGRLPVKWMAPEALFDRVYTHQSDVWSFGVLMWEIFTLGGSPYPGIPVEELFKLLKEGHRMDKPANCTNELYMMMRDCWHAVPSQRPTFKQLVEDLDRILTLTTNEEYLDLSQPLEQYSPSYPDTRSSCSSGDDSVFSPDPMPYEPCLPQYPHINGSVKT
Target sequence in this assay (Q96SW2 whole entry partner): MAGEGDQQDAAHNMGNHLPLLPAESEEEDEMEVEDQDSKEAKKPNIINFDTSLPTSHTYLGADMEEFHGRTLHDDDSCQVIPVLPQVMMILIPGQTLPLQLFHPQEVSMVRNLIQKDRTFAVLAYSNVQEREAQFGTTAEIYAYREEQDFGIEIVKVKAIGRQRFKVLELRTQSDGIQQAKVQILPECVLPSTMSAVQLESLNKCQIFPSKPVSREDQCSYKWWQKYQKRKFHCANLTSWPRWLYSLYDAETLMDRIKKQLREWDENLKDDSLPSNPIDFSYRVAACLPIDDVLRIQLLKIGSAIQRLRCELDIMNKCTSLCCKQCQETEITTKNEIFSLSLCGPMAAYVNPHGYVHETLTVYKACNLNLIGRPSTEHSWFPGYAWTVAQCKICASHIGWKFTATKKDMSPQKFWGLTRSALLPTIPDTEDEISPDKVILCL

[2] = target: T1, Protein cereblon/Fibroblast growth factor receptor 2; assay: PROTAC activity at CRBN/FGFR2 in human KATO III stomach cancer cell line assessed as FGFR2 degradation by measuring FGFR2 expression level at 100 to 500 nM measured for 6 hrs by Western blotting analysis; assay type: cell-based; settings: dose 100-500 nM; in short: as §1
Target sequence in this assay (P21802 22-821 limits assumed): as the sequence (P21802 22-821 limits assumed) above
Target sequence in this assay (Q96SW2 whole entry partner): as the sequence (Q96SW2 whole entry partner) above

[3] = target: T1, Protein cereblon/Fibroblast growth factor receptor 2; assay: PROTAC activity at CRBN/FGFR2 in human KATO III stomach cancer cell line assessed as FGFR2 degradation by measuring FGFR2 expression level at 15 uM measured for 6 hrs by Western blotting analysis; assay type: cell-based
Target sequence in this assay (P21802 22-821 limits assumed): as the sequence (P21802 22-821 limits assumed) above
Target sequence in this assay (Q96SW2 whole entry partner): as the sequence (Q96SW2 whole entry partner) above

NCI-H716 = assay: Antiproliferative activity against human NCI-H716 cells assessed as reduction in cell viability measured for 72 hrs by celltiter-glo reagent based assay; assay type: functional; settings: NCI-H716, 72 h
In short: (§2)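 Cancer lines KATO III, SNU16, NCI-H716, NCI-H1975, MV-4-11 and HEK293T treated 72 h; antiproliferative IC50 given as mean ± s.d. from three independent biological experiments.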

SNU-16 [4] = assay: Antitumor activity against human SNU-16 cells xenografted in BALB/c nude mouse assessed as tumor growth inhibition at 20 mg/kg, po administered for 15 days and measured on day 2; assay type: functional; settings: SNU-16, 48 h, time 2 day, read-out: TGI
In short: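 Female BALB/c nude mice, 5 weeks old (20–22 g), s.c. right-flank SNU-16 implants, randomized by body weight into groups (n = 5) once tumours reached 50–100 mm3. Dosing 20 mg/kg/day intragastric in 0.5% CMC-Na for 15 d; vehicle controls. Tumour width and length measured every 2 days; tumours harvested 4 h after last dose and lysates immunoblotted for pFGFR, FGFR2, pPLCγ, pErk.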

SNU-16 [5] = assay: Antiproliferative activity against human SNU-16 cells assessed as reduction in cell viability measured for 72 hrs by celltiter-glo reagent based assay; assay type: functional; settings: SNU-16, 72 h; in short: as §2
[6] = system: KATO III stomach cancer cell line; assay: Antiproliferative activity against human KATO III stomach cancer cell line assessed as reduction in cell viability measured for 72 hrs by celltiter-glo reagent based assay; assay type: functional; in short: as §2
[7] = Oral bioavailability in mouse at 10 mg/kg; assay type: ADME, organism-based; settings: in vivo
MV4-11 = assay: Antiproliferative activity against human MV4-11 cells assessed as reduction in cell viability measured for 72 hrs by celltiter-glo reagent based assay; assay type: functional; settings: MV4-11, 72 h; in short: as §2
[8] = Antiproliferative activity against human HEK293T cells assessed as reduction in cell viability measured for 72 hrs by celltiter-glo reagent based assay; assay type: toxicity, HEK-293T; in short: as §2
NCI-H1975 = assay: Antiproliferative activity against human NCI-H1975 cells assessed as reduction in cell viability measured for 72 hrs by celltiter-glo reagent based assay; assay type: functional; settings: NCI-H1975, 72 h; in short: as §2
[9] = target: T1, Protein cereblon/Fibroblast growth factor receptor 2; assay: PROTAC activity at CRBN/FGFR2 in human KATO III stomach cancer cell line assessed as FGFR2 degradation measured for 6 hrs by immunoblot analysis; assay type: cell-based
In short: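 KATO III cells treated for 6 h at the stated concentrations, added from 10 mM DMSO stocks (final DMSO below 0.5%). Cells were washed with PBS and lysed in 2× loading buffer, then run on SDS-PAGE and blotted to PVDF. Anti-FGFR2 was applied overnight at 4 °C, with ECL detection. FGFR2 was expressed as FGFR2/β-actin, normalized to DMSO-treated cells, from three independent biological experiments.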
Target sequence in this assay (P21802 22-821 limits assumed): as the sequence (P21802 22-821 limits assumed) above
Target sequence in this assay (Q96SW2 whole entry partner): as the sequence (Q96SW2 whole entry partner) above

[10] = target: T1, Protein cereblon/Fibroblast growth factor receptor 2; assay: PROTAC activity at CRBN/FGFR2 in human KATO III stomach cancer cell line assessed as FGFR2 degradation by measuring FGFR2 expression level measured for 6 hrs by Western blotting analysis; assay type: cell-based; in short: as §1
Target sequence in this assay (P21802 whole entry): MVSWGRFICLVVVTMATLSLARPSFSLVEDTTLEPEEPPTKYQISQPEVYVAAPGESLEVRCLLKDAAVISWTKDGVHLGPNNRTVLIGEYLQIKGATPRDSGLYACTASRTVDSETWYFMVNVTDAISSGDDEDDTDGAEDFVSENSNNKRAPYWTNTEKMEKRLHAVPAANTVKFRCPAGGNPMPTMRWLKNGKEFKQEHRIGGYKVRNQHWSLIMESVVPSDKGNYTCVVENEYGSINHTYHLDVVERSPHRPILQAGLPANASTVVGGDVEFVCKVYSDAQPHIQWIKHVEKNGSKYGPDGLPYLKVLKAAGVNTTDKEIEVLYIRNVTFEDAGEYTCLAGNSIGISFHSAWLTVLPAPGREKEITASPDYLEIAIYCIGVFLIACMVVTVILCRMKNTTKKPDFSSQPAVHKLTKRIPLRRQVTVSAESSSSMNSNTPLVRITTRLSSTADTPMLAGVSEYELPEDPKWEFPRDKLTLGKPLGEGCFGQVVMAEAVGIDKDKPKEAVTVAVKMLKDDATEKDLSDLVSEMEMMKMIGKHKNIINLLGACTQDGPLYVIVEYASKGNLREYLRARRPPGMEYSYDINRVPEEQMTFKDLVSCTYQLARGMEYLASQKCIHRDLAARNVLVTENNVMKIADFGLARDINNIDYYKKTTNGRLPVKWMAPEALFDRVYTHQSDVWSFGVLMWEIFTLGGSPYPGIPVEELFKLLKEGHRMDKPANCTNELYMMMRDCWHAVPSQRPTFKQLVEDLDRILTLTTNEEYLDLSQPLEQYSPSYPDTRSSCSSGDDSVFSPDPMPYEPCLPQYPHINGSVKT
Target sequence in this assay (Q96SW2 whole entry): as the sequence (Q96SW2 whole entry partner) above

Structure (SMILES): COc1cc(OC)c(Cl)c(NC(=O)N(C)c2cc(Nc3ccc(N4CCN(CC(=O)NCCOCCOCCNC(=O)C5CCN(c6ccc7c(c6)C(=O)N(C6CCC(=O)NC6=O)C7=O)CC5)CC4)cc3)ncn2)c1Cl (centres undefined)
Activity [3]: inactive

Structure (SMILES): COc1cc(OC)c(Cl)c(NC(=O)N(C)c2cc(Nc3ccc(N4CCN(CC(=O)N[C@H](C(=O)N5C[C@H](O)C[C@H]5C(=O)N[C@@H](C)c5ccc(-c6scnc6C)cc5)C(C)(C)C)CC4)cc3)ncn2)c1Cl
bioavailability [7]: 0.2%

Structure (SMILES): COc1cc(OC)c(Cl)c(NC(=O)N(C)c2cc(Nc3ccc(N4CCN(C(=O)C5CCN(c6ccc7c(c6)C(=O)N(C6CCC(=O)N(C)C6=O)C7=O)CC5)CC4)cc3)ncn2)c1Cl (centres undefined)
IC50 (NCI-H716): 99.5 nM
IC50 (MV4-11): > 10 µM
IC50 at 72 h [8]: > 10 µM
IC50 (SNU-16 [5]): 108 nM
IC50 (NCI-H1975): > 10 µM
Activity [9]: inactive
IC50 [6]: 497 nM

Structure (SMILES): COc1cc(OC)c(Cl)c(NC(=O)N(C)c2cc(Nc3ccc(N4CCN(C(=O)CCCCCCCCCCCNc5cccc6c5C(=O)N(C5CCC(=O)NC5=O)C6=O)CC4)cc3)ncn2)c1Cl (centres undefined)
Activity [2]: inactive

Continued, in another order:

Activity ([1]; DEGRADER): 40%
Structure (SMILES): COc1cc(OC)c(Cl)c(NC(=O)N(C)c2cc(Nc3ccc(N4CCN(C(=O)CCCCCCCNc5cccc6c5C(=O)N(C5CCC(=O)NC5=O)C6=O)CC4)cc3)ncn2)c1Cl (centres undefined)

Activity [2]: inactive
Structure (SMILES): COc1cc(OC)c(Cl)c(NC(=O)N(C)c2cc(Nc3ccc(N4CCN(CC(=O)NCCNc5cccc6c5C(=O)N(C5CCC(=O)NC5=O)C6=O)CC4)cc3)ncn2)c1Cl (centres undefined)

IC50 (NCI-H716): 65.9 nM
IC50 (SNU-16 [5]): 95.4 nM
IC50 [6]: 60.3 nM
Structure (SMILES): CCN1CCN(c2ccc(Nc3cc(N(C)C(=O)Nc4c(Cl)c(OC)cc(OC)c4Cl)ncn3)cc2)CC1 [INFIGRATINIB]
inhibition in vivo at 20 mg/kg (SNU-16 [4]): 53.7%

Activity [1]: 66%
Activity ([1]; DEGRADER): 20%
DC50 [10]: 41.5 nM
Structure (SMILES): COc1cc(OC)c(Cl)c(NC(=O)N(C)c2cc(Nc3ccc(N4CCN(CC(=O)NCCCCCNc5cccc6c5C(=O)N(C5CCC(=O)NC5=O)C6=O)CC4)cc3)ncn2)c1Cl (centres undefined)
